Measured values published in ChEMBL document CHEMBL1158900, “Synthesis and antimitotic/cytotoxic activity of hemiasterlin analogues” (J Nat Prod, 2003).

Legend:
MCF7 [1] = assay: Antimitotic activity against human MCF7 cells expressing p53 mutant
MCF7 [2] = assay: Cytotoxicity activity against human MCF7 cells expressing p53 mutant by MTT assay; assay type: functional, cell-based
Method in brief: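 Human mammary carcinoma MCF-7 cells carrying a dominant-negative mutant p53 tumour suppressor gene (MCF-7 mup53). Cytotoxicity was read out by MTT assay, and the value reported is the IC50 in nM.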

SMILES: CN[C@H](C(=O)N[C@H](C(=O)N[C@H](/C=C(\C)C(=O)O)C(C)C)C(C)(C)C)C(C)(C)C
- IC50 (MCF7 [1]): > 10000 nM
- IC50 (MCF7 [2]): 1600 nM

SMILES: CN[C@H](C(=O)N[C@H](C(=O)N[C@H](/C=C(\C)C(=O)O)C(C)C)C(C)(C)C)C(C)(C)c1cn(C)c2ccccc12
- IC50 (MCF7 [1]): 0.15 nM
- IC50 (MCF7 [2]): 0.25 nM

SMILES: CN[C@H](C(=O)N[C@H](C(=O)N(C)[C@H](/C=C(\C)C(=O)OC)C(C)C)C(C)(C)C)C(C)(C)c1ccccc1
- IC50 (MCF7 [1]): 2 nM
- IC50 (MCF7 [2]): 3 nM

SMILES: C/C(=C\[C@H](C(C)C)N(C)C(=O)[C@@H](NC(=O)[C@@H](N)C(C)(C)c1cn(C)c2ccccc12)C(C)(C)C)C(=O)O
- IC50 (MCF7 [1]): 30 nM
- IC50 (MCF7 [2]): 50 nM

SMILES: C/C(=C\[C@H](C(C)C)N(C)C(=O)[C@@H](NC(=O)[C@H](C(C)(C)c1cn(C)c2ccccc12)[N+](C)(C)C)C(C)(C)C)C(=O)O
- IC50 (MCF7 [1]): > 1000 nM
- IC50 (MCF7 [2]): > 1000 nM

SMILES: CN[C@H](C(=O)N[C@H](C(=O)N(C)[C@H](CC(C)C(=O)O)C(C)C)C(C)(C)C)C(C)(C)c1cn(C)c2ccccc12 (stereo not given in full)
- IC50 (MCF7 [1]): 2.5 nM

SMILES: CN[C@H](C(=O)N[C@H](C(=O)N(C)[C@@H](C)/C=C(\C)C(=O)O)C(C)(C)C)C(C)(C)c1cn(C)c2ccccc12
- IC50 (MCF7 [1]): 4 nM
- IC50 (MCF7 [2]): 4 nM

SMILES: CN[C@H](C(=O)N[C@H](C(=O)N(C)[C@H](/C=C(\C)C(=O)O)C(C)C)C(C)(C)C)C(C)C
- IC50 (MCF7 [1]): 120 nM
- IC50 (MCF7 [2]): 150 nM

SMILES: CN[C@@H](Cc1cn(C)c2ccccc12)C(=O)N[C@H](C(=O)N(C)[C@H](/C=C(\C)C(=O)O)C(C)C)C(C)(C)C
- IC50 (MCF7 [1]): 300 nM
- IC50 (MCF7 [2]): 60 nM

SMILES: CN[C@H](C(=O)N[C@H](C(=O)N(C)[C@H](C)/C=C(\C)C(=O)O)C(C)(C)C)C(C)(C)c1cn(C)c2ccccc12
- IC50 (MCF7 [1]): 200 nM
- IC50 (MCF7 [2]): 40 nM

SMILES: CN[C@@H](Cc1cn(C)c2ccccc12)C(=O)N[C@H](C(=O)N(C)C(C)/C=C(\C)C(=O)O)C(C)(C)C (stereo not given in full)
- IC50 (MCF7 [1]): 1100 nM
- IC50 (MCF7 [2]): 2500 nM

SMILES: CN[C@H](C(=O)N[C@H](C(=O)N[C@H](/C=C(\C)C(=O)O)C(C)C)C(C)(C)C)C(C)(C)c1ccccc1
- IC50 (MCF7 [1]): 20 nM
- IC50 (MCF7 [2]): 15 nM

SMILES: CN[C@H](C(=O)N[C@H](C(=O)N(C)[C@H](/C=C(\C)C(=O)O)C(C)C)C(C)(C)C)C(C)(C)c1c[nH]c2ccccc12 [HEMIASTERLINS A]
- IC50 (MCF7 [1]): 2 nM
- IC50 (MCF7 [2]): 2 nM

SMILES: CN[C@@H](Cc1ccccc1)C(=O)N[C@H](C(=O)N(C)[C@H](/C=C(\C)C(=O)O)C(C)C)C(C)(C)C
- IC50 (MCF7 [1]): 5000 nM
- IC50 (MCF7 [2]): 4000 nM

SMILES: CCOC(=O)/C(C)=C/[C@H](C(C)C)N(C)C(=O)[C@@H](NC(=O)[C@@H](NC)C(C)(C)c1ccccc1)C(C)(C)C
- IC50 (MCF7 [1]): 1 nM
- IC50 (MCF7 [2]): 7 nM

SMILES: CN[C@@H](Cc1cn(C)c2ccccc12)C(=O)N[C@H](C(=O)N(C)C/C=C(\C)C(=O)O)C(C)(C)C
- IC50 (MCF7 [1]): > 10000 nM
- IC50 (MCF7 [2]): > 10000 nM

SMILES: CN[C@H](C(=O)N[C@H](C(=O)N(C)[C@H](/C=C(\C)C(=O)O)C(C)C)C(C)C)C(C)(C)c1c[nH]c2ccccc12 [HEMIASTERLINS B]
- IC50 (MCF7 [1]): 200 nM
- IC50 (MCF7 [2]): 7 nM

SMILES: CC(=O)N(C)[C@H](C(=O)N[C@H](C(=O)N(C)[C@H](/C=C(\C)C(=O)O)C(C)C)C(C)(C)C)C(C)(C)c1cn(C)c2ccccc12
- IC50 (MCF7 [1]): 300 nM
- IC50 (MCF7 [2]): 300 nM

SMILES: CN[C@H](C(=O)N[C@H](C(=O)N(C)[C@H](/C=C(\C)C(=O)N[C@@H](CCCNC(=N)N)C(=O)O)C(C)C)C(C)(C)C)C(C)(C)c1cn(C)c2ccccc12 [CRIAMIDES A]
- IC50 (MCF7 [2]): 1000 nM

SMILES: CN[C@H](C(=O)N[C@H](C(=O)N(C)[C@H](/C=C(\C)C(=O)O)C(C)C)C(C)C)C(C)(C)c1cn(C)c2ccccc12
- IC50 (MCF7 [1]): 0.5 nM
- IC50 (MCF7 [2]): 0.8 nM

SMILES: CN[C@H](C(=O)N[C@H](C(=O)N(C)[C@@H](/C=C(\C)C(=O)O)C(C)C)C(C)(C)C)C(C)(C)c1cn(C)c2ccccc12
- IC50 (MCF7 [1]): 10 nM
- IC50 (MCF7 [2]): 30 nM

SMILES: C/C(=C\[C@H](C(C)C)N(C)C(=O)[C@@H](NC(=O)[C@@H](N)Cc1c[nH]c2ccccc12)C(C)(C)C)C(=O)O
- IC50 (MCF7 [1]): 20 nM
- IC50 (MCF7 [2]): 40 nM

SMILES: CN[C@H](C(=O)N[C@H](C(=O)N(C)[C@H](/C=C(\C)C(=O)OC)C(C)C)C(C)(C)C)C(C)(C)c1cn(C)c2ccccc12 [HEMIASTERLIN METHYL ESTER]
- IC50 (MCF7 [1]): 0.5 nM
- IC50 (MCF7 [2]): 0.5 nM

SMILES: CN[C@H](C(=O)N[C@H](C(=O)N(C)[C@H](/C=C(\C)C(=O)O)C(C)C)C(C)(C)C)C(C)(C)c1cn(C)c2ccccc12 [HEMIASTERLIN]
- IC50 (MCF7 [1]): 0.3 nM
- IC50 (MCF7 [2]): 0.3 nM

SMILES: CN[C@H](C(=O)N[C@H](C(=O)N(C)CCCC(=O)O)C(C)(C)C)C(C)(C)c1cn(C)c2ccccc12
- IC50 (MCF7 [1]): > 1000 nM
- IC50 (MCF7 [2]): > 1000 nM

SMILES: CN[C@H](C(=O)N[C@H](C(=O)N(C)[C@H](/C=C(\C)C(=O)O)C(C)C)C(C)(C)C)C(C)(C)c1ccccc1 [TALTOBULIN]
- IC50 (MCF7 [1]): 0.09 nM
- IC50 (MCF7 [2]): 0.08 nM

SMILES: CC[C@H](NC(=O)[C@@H](NC)C(C)(C)c1cn(C)c2ccccc12)C(=O)N(C)[C@H](/C=C(\C)C(=O)O)C(C)C
- IC50 (MCF7 [1]): 0.5 nM
- IC50 (MCF7 [2]): 0.8 nM

SMILES: C/C(=C\[C@H](C(C)C)N(C)C(=O)[C@@H](NC(=O)C(C)(C)C)C(C)(C)C)C(=O)O
- IC50 (MCF7 [1]): > 10000 nM
- IC50 (MCF7 [2]): > 10000 nM

SMILES: CN[C@H](C(=O)N[C@H](C(=O)N(C)C/C=C(\C)C(=O)O)C(C)(C)C)C(C)(C)c1cn(C)c2ccccc12
- IC50 (MCF7 [1]): > 10000 nM
- IC50 (MCF7 [2]): > 10000 nM

SMILES: CN[C@H](C(=O)N[C@H](C(=O)N(C)[C@H](/C=C(\C)C(=O)O)C(C)C)C(C)(C)C)C(C)(C)C
- IC50 (MCF7 [1]): 6 nM
- IC50 (MCF7 [2]): 6 nM

SMILES: CN[C@@H](C(=O)N[C@H](C(=O)N(C)[C@H](/C=C(\C)C(=O)O)C(C)C)C(C)(C)C)C(C)(C)c1ccccc1
- IC50 (MCF7 [1]): 10 nM
- IC50 (MCF7 [2]): 25 nM
